Measured values of several laboratories.
Protocols differ between the studies behind these lines.
Target: Tyrosine-protein kinase Fgr (FGR, Homo sapiens, UniProt P09769)

`COc1cc2ncnc(Nc3ccc(Oc4ccccc4)c(C)c3C)c2cc1OC` has an inhibition of 93% (enzyme activity, inhibitor; 1 µM).
`CNC(=O)c1cc2c(Oc3ccc(NC(=O)C4(C(=O)Nc5ccc(F)cc5)CC4)cc3)ccnc2cc1OC` gave an inhibition of 79% (enzyme activity, inhibitor, radiometric; 1 µM).
`O=C1CCc2cc(Nc3cc(OC4CCOCC4)c([N+](=O)[O-])cc3Cl)ccc2N1` gave a remaining binding of 100% (cell-free assay, competition with immobilised ligand; 1 µM).
The remaining activity of `Cc1ccc(C(=O)Nc2ccc(CN3CCN(C)CC3)c(C(F)(F)F)c2)cc1C#Cc1cnc2cccnn12` is reported as 10% (enzyme activity; 23.5 nM).
The ΔTm of `Cn1c2c(c3ccc(Cl)c(Cl)c31)C(C#N)C(C)(C)NC2=O` (stereo not shown) is reported as 0.1 °C (thermal stability, DSF; 10 µM).
The remaining activity of `CC(C)(C)c1nc(-c2cccc(NS(=O)(=O)c3c(F)cccc3F)c2F)c(-c2ccnc(N)n2)s1` is reported as 60% (enzyme activity, inhibitor, radiometric; 1 µM).
`CCN(CC)CCNC(=O)c1c(C)[nH]c(/C=C2\C(=O)Nc3ccc(F)cc32)c1C` gave an inhibition of 77% (enzyme activity, inhibitor; 0.3 µM).
The remaining activity of `Cc1cnc(NC2CCOCC2)nc1-n1cnc(C(=O)NC(CN)c2cc(F)cc(Cl)c2)c1` (stereo not shown) is reported as 97% (enzyme activity, inhibitor, radiometric; 1 µM).
`O=S(=O)(NC1CCC(c2cc(F)ccc2F)(S(=O)(=O)c2ccc(Cl)cc2)CC1)C(F)(F)F` (stereo not shown) has a remaining binding of 99% (cell-free assay, competition with immobilised ligand; 1 µM).
With `Cn1c2c(Cl)c(Cl)ccc2c2cn[nH]c(=O)c21` the ΔTm was -0.1 °C (thermal stability, DSF; 10 µM).
`CNC(=O)c1cc(Oc2ccc(NC(=O)Nc3ccc(Cl)c(C(F)(F)F)c3)cc2)ccn1` gave an inhibition of 39% (enzyme activity, inhibitor; 10 µM).
`Cc1ccc(NC(=O)c2ccc(C)c(C(F)(F)F)c2)cc1C#Cc1nn(C2CCC(O)CC2)c2ncnc(N)c12` (stereo not shown) gave a remaining signal of 2% (cell-free assay; 10 µM).
For `Cc1sc(C(=O)NC2COC2)cc1-n1cc(NC(=O)Nc2c(F)cccc2Cl)cn1`, the remaining activity was 80.2% (enzyme activity, inhibitor; 10 µM).
With `O=C(Nc1cccnn1)N1CCC(=Cc2cccc(Oc3ccc(C(F)(F)F)cn3)c2)CC1` the remaining binding was 63% (cell-free assay, competition with immobilised ligand; 1 µM).
`CCC1(CC)NC(=O)c2c(c3ccc(Cl)c(Cl)c3n2C)C1C#N` (stereo not shown) gave a ΔTm of 0 °C (thermal stability, DSF; 10 µM).
For `CC(C)(O)c1cncc(-c2nc3ccc(F)cc3n2C2CC2)c1`, the remaining binding was 100% (cell-free assay, competition with immobilised ligand; 1 µM).
For `CCCOc1ccc(OC)c(F)c1C(=O)c1ccc(C(=O)N[C@@H]2CNC[C@H]2NC(=O)c2ccc3[nH]ncc3c2)cc1`, the remaining activity was 65% (enzyme activity, inhibitor; 10 µM).
The ΔTm of `Cn1c2c(Cl)c(Cl)ccc2c2cc[nH]c(=O)c21` is reported as -0.4 °C (thermal stability, DSF; 10 µM).
`COc1cc(Cl)c(C(=O)N[C@@H](CN[C@H]2CC[C@@H](N)CC2)Cc2ccc(C#N)cc2)cc1-c1ccc(CN[C@H](C)c2ccc(C)cc2)o1` gave a remaining activity of 87% (enzyme activity, inhibitor; 1 µM).
The remaining binding of `O=C(Nc1cccnn1)N1CC(C/C=C/c2cncc(Oc3ccc(C(F)(F)F)cn3)n2)C1` is reported as 100% (cell-free assay, competition with immobilised ligand; 1 µM).
The remaining activity of `O=C(Nc1cnn(-c2csc(C(=O)NC3COC3)c2)c1)Nc1ccccc1Cl` is reported as 90% (enzyme activity, inhibitor; 5 µM).
With `O=C1NC(=O)c2cc(Nc3ccc(F)cc3)c(Nc3ccc(F)cc3)cc21` the remaining signal was 96.3% (cell-free assay; 0.5 µM).
With `CN(c1ccnc(CNc2nc(Nc3ccc4c(c3)CC(=O)N4)ncc2C(F)(F)F)n1)S(C)(=O)=O` the remaining binding was 58% (cell-free assay, competition with immobilised ligand; 1 µM).
With `Cn1c2c(c3ccc(Cl)c(Cl)c31)C(C#N)C1(CCNCC1)NC2=O` (racemic) the ΔTm was 0.1 °C (thermal stability, DSF; 10 µM).
`CN(C)C(=O)Cn1cc(-c2nc(C3(c4ccc(-c5cnc(N)nc5)cc4)CC3)no2)cn1` gave a remaining binding of 100% (cell-free assay, competition with immobilised ligand; 1 µM).
`CN1CCC2(CC1)NC(=O)c1c(c3ccc(Cl)c(Cl)c3n1C)C2C#N` (racemic) has a ΔTm of 0.1 °C (thermal stability, DSF; 10 µM).
The remaining binding of `CS(=O)(=O)c1cc(C2(NC(=O)c3cncc4c3cnn4-c3ccc(F)cc3)CC2)ccn1` is reported as 100% (cell-free assay, competition with immobilised ligand; 1 µM).
`O=C1Nc2ccc(Cl)cc2C1=Cc1cc(Cl)c(O)c(Cl)c1` has a remaining signal of 84.8% (cell-free assay; 0.5 µM).
